Measured values from ChEMBL document CHEMBL1153232, “Synthesis and screening of a CaaL peptide library versus FTase reveals a surprising number of substrates” (Bioorg Med Chem Lett, 2010).
Calls of active or inactive are those of the source. The calls are words filed in the database; no cut-off is given here. Peptide text beside a SMILES is read from it. * marks the point of attachment. Dansyl = CN(C)c1cccc2c(S(=O)(=O)*)cccc12

Legend:
[1] = target: Protein farnesyltransferase subunit beta (Homo sapiens) (UniProt P49356); assay: Substrate activity for FTase assessed as increase in fluorescence by spectrofluorimetry in presence of farnesyl diphosphate relative to DnGCVLS; set-up: concentration or dose not given beside the values
[2] = target: Protein farnesyltransferase subunit beta (Homo sapiens) (UniProt P49356); assay: Activity at FTase assessed as formation of farnesylated peptide after 60 mins by HPLC
Outline: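 Peptide (3 μM) with 9 μM FPP and recombinant mammalian FTase (0.05 μM), incubated 60 min. HPLC scored conversion to farnesylated peptide: complete; nearly complete; 25% to 50%; less than 25%; no product.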

Protein farnesyltransferase subunit beta (Homo sapiens), sequence (P49356 whole entry): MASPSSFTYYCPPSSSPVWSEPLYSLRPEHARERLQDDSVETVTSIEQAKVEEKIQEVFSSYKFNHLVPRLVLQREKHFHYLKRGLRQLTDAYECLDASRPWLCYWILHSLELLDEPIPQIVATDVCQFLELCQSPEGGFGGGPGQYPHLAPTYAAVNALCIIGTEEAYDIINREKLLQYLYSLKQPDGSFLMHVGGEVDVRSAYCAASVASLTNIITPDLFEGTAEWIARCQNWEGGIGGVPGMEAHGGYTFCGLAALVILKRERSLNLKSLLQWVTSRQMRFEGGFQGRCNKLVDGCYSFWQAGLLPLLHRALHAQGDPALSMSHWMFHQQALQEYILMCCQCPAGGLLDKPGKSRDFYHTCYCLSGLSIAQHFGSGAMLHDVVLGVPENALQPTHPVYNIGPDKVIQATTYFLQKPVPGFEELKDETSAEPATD

| Compound | Activity [1] | Activity [2] |
| --- | --- | --- |
| CC(C)C[C@H](NC(=O)[C@H](CC(C)C)NC(=O)[C@H](C)NC(=O)[C@H](CS)NC(=O)CNS(=O)(=O)c1cccc2c(N(C)C)cccc12)C(=O)O (Dansyl-GCALL-OH) | < 5% |  |
| CC(C)C[C@H](NC(=O)[C@H](Cc1ccc(O)cc1)NC(=O)[C@H](C)NC(=O)[C@H](CS)NC(=O)CNS(=O)(=O)c1cccc2c(N(C)C)cccc12)C(=O)O (Dansyl-GCAYL-OH) | 0% | inactive |
| CC(C)C[C@H](NC(=O)[C@H](CC(C)C)NC(=O)[C@H](CS)NC(=O)[C@H](CS)NC(=O)CNS(=O)(=O)c1cccc2c(N(C)C)cccc12)C(=O)O (Dansyl-GCCLL-OH) | < 5% |  |
| CC(C)C[C@H](NC(=O)[C@H](CO)NC(=O)[C@H](CS)NC(=O)[C@H](CS)NC(=O)CNS(=O)(=O)c1cccc2c(N(C)C)cccc12)C(=O)O (Dansyl-GCCSL-OH) | 0% | inactive |
| CC(C)C[C@H](NC(=O)[C@H](CCCCN)NC(=O)[C@H](CCC(=O)O)NC(=O)[C@H](CS)NC(=O)CNS(=O)(=O)c1cccc2c(N(C)C)cccc12)C(=O)O (Dansyl-GCEKL-OH) | 0% | inactive |
| CC(C)C[C@H](NC(=O)[C@H](CS)NC(=O)CNC(=O)[C@H](CS)NC(=O)CNS(=O)(=O)c1cccc2c(N(C)C)cccc12)C(=O)O (Dansyl-GCGCL-OH) | 0% | inactive |
| CC(C)C[C@H](NC(=O)CNC(=O)CNC(=O)[C@H](CS)NC(=O)CNS(=O)(=O)c1cccc2c(N(C)C)cccc12)C(=O)O (Dansyl-GCGGL-OH) | 0% | inactive |
| CC(C)C[C@H](NC(=O)[C@H](CCC(N)=O)NC(=O)CNC(=O)[C@H](CS)NC(=O)CNS(=O)(=O)c1cccc2c(N(C)C)cccc12)C(=O)O (Dansyl-GCGQL-OH) | 0% | inactive |
| CC(C)C[C@H](NC(=O)[C@H](C)NC(=O)[C@H](Cc1cnc[nH]1)NC(=O)[C@H](CS)NC(=O)CNS(=O)(=O)c1cccc2c(N(C)C)cccc12)C(=O)O (Dansyl-GCHAL-OH) | 0% | inactive |
| CC(C)C[C@H](NC(=O)[C@@H]1CCCN1C(=O)[C@H](Cc1cnc[nH]1)NC(=O)[C@H](CS)NC(=O)CNS(=O)(=O)c1cccc2c(N(C)C)cccc12)C(=O)O (Dansyl-GCHPL-OH) | 0% | inactive |
| CC(C)C[C@H](NC(=O)[C@@H](NC(=O)[C@H](CCCCN)NC(=O)[C@H](CS)NC(=O)CNS(=O)(=O)c1cccc2c(N(C)C)cccc12)C(C)C)C(=O)O (Dansyl-GCKVL-OH) | < 5% |  |
| CC(C)C[C@H](NC(=O)CNC(=O)[C@H](CC(C)C)NC(=O)[C@H](CS)NC(=O)CNS(=O)(=O)c1cccc2c(N(C)C)cccc12)C(=O)O (Dansyl-GCLGL-OH) | 0% | inactive |
| CC[C@H](C)[C@H](NC(=O)[C@H](CC(C)C)NC(=O)[C@H](CS)NC(=O)CNS(=O)(=O)c1cccc2c(N(C)C)cccc12)C(=O)N[C@@H](CC(C)C)C(=O)O (Dansyl-GCLIL-OH) | < 5% | Active |
| CC(C)C[C@H](NC(=O)[C@H](CC(C)C)NC(=O)[C@H](CC(C)C)NC(=O)[C@H](CS)NC(=O)CNS(=O)(=O)c1cccc2c(N(C)C)cccc12)C(=O)O (Dansyl-GCLLL-OH) | < 5% |  |
| CC(C)C[C@H](NC(=O)[C@H](CCC(N)=O)NC(=O)[C@H](CC(C)C)NC(=O)[C@H](CS)NC(=O)CNS(=O)(=O)c1cccc2c(N(C)C)cccc12)C(=O)O (Dansyl-GCLQL-OH) | 0% | < 25% |
| CC(C)C[C@H](NC(=O)[C@@H](NC(=O)[C@H](CC(C)C)NC(=O)[C@H](CS)NC(=O)CNS(=O)(=O)c1cccc2c(N(C)C)cccc12)C(C)C)C(=O)O (Dansyl-GCLVL-OH) | < 5% |  |

| Compound | Activity [1] | Activity [2] |
| --- | --- | --- |
| CSCC[C@H](NC(=O)[C@H](CS)NC(=O)CNS(=O)(=O)c1cccc2c(N(C)C)cccc12)C(=O)N[C@@H](CCC(=O)O)C(=O)N[C@@H](CC(C)C)C(=O)O (Dansyl-GCMEL-OH) | 0% | inactive |
| CC(C)C[C@H](NC(=O)[C@@H]1CCCN1C(=O)[C@H](CC(N)=O)NC(=O)[C@H](CS)NC(=O)CNS(=O)(=O)c1cccc2c(N(C)C)cccc12)C(=O)O (Dansyl-GCNPL-OH) | 0% | inactive |
| CC[C@H](C)[C@H](NC(=O)[C@@H]1CCCN1C(=O)[C@H](CS)NC(=O)CNS(=O)(=O)c1cccc2c(N(C)C)cccc12)C(=O)N[C@@H](CC(C)C)C(=O)O (Dansyl-GCPIL-OH) | < 5% |  |
| CC(C)C[C@H](NC(=O)[C@H](CC(C)C)NC(=O)[C@H](CCC(N)=O)NC(=O)[C@H](CS)NC(=O)CNS(=O)(=O)c1cccc2c(N(C)C)cccc12)C(=O)O (Dansyl-GCQLL-OH) | 0% | < 25% |
| CC(C)C[C@H](NC(=O)[C@H](CC(N)=O)NC(=O)[C@H](CCC(N)=O)NC(=O)[C@H](CS)NC(=O)CNS(=O)(=O)c1cccc2c(N(C)C)cccc12)C(=O)O (Dansyl-GCQNL-OH) | 0% | inactive |
| CC(C)C[C@H](NC(=O)[C@H](CC(C)C)NC(=O)[C@H](CCCNC(=N)N)NC(=O)[C@H](CS)NC(=O)CNS(=O)(=O)c1cccc2c(N(C)C)cccc12)C(=O)O (Dansyl-GCRLL-OH) | < 5% |  |
| CC(C)C[C@H](NC(=O)[C@H](Cc1ccccc1)NC(=O)[C@H](CO)NC(=O)[C@H](CS)NC(=O)CNS(=O)(=O)c1cccc2c(N(C)C)cccc12)C(=O)O (Dansyl-GCSFL-OH) | 0% | inactive |
| CC(C)C[C@H](NC(=O)[C@H](CC(C)C)NC(=O)[C@H](CO)NC(=O)[C@H](CS)NC(=O)CNS(=O)(=O)c1cccc2c(N(C)C)cccc12)C(=O)O (Dansyl-GCSLL-OH) | 0% | < 25% |
| CC(C)C[C@H](NC(=O)[C@H](CCC(N)=O)NC(=O)[C@H](CO)NC(=O)[C@H](CS)NC(=O)CNS(=O)(=O)c1cccc2c(N(C)C)cccc12)C(=O)O (Dansyl-GCSQL-OH) | 0% | inactive |
| CC(C)C[C@H](NC(=O)[C@@H](NC(=O)[C@H](CO)NC(=O)[C@H](CS)NC(=O)CNS(=O)(=O)c1cccc2c(N(C)C)cccc12)[C@@H](C)O)C(=O)O (Dansyl-GCSTL-OH) | 0% | inactive |
| CC(C)C[C@H](NC(=O)[C@@H](NC(=O)[C@H](CO)NC(=O)[C@H](CS)NC(=O)CNS(=O)(=O)c1cccc2c(N(C)C)cccc12)C(C)C)C(=O)O (Dansyl-GCSVL-OH) | 0% |  |
| CC(C)C[C@H](NC(=O)[C@H](C)NC(=O)[C@@H](NC(=O)[C@H](CS)NC(=O)CNS(=O)(=O)c1cccc2c(N(C)C)cccc12)[C@@H](C)O)C(=O)O (Dansyl-GCTAL-OH) | 0% | inactive |
| CC(C)C[C@H](NC(=O)[C@H](CC(C)C)NC(=O)[C@@H](NC(=O)[C@H](CS)NC(=O)CNS(=O)(=O)c1cccc2c(N(C)C)cccc12)[C@@H](C)O)C(=O)O (Dansyl-GCTLL-OH) | 0% |  |
| CC(C)C[C@H](NC(=O)CNC(=O)[C@@H](NC(=O)[C@H](CS)NC(=O)CNS(=O)(=O)c1cccc2c(N(C)C)cccc12)C(C)C)C(=O)O (Dansyl-GCVGL-OH) | 0% | inactive |
| CC(C)C[C@H](NC(=O)[C@H](CC(C)C)NC(=O)[C@@H](NC(=O)[C@H](CS)NC(=O)CNS(=O)(=O)c1cccc2c(N(C)C)cccc12)C(C)C)C(=O)O (Dansyl-GCVLL-OH) | < 5% |  |
